Only some compounds are listed: those with a hit (about 3.4% of all), similar ones and a draw of the others.
ANO1 activ – TMEM16A chloride channel activators or potentiators, primary screen, cell-based, HTS; 340,000 compounds, 0.3% hits; HEK293 TMEM16A/YFP-H148Q/I152L, iodide quench fluorescence; stronger effect = lower value; AID 623877, 2012; B-score at 10 µM;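 active = fluorescence-ratio B-score plate-corrected deviation score at least 3 library SD below zero, with starting fluorescence score within 5 deviations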;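 also: channel opened by trigger with iodide after compound preincubation; score built on the fluorescence ratio of max minus min over baseline; more negative score means more quench and so TMEM16A activation or potentiation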
MC4R antag cAMP – MC4R antagonists of cAMP signaling, primary screen, cell-based, TR-FRET, antagonist arm of biased-ligand search | Melanocortin receptor 4 (Homo sapiens), P32245 | MC4R-expressing cells, MTII-stimulated cAMP, LANCE TR-FRET | inhibition, % at 6.5 µM | 360,000 compounds, 0.48% hits;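 active = inhibition above its plate's cutoff, the mean of tested wells on that plate plus 3 SD, cut at about 29% in these data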;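 also: 0% = Melanotan II alone and 100% = Melanotan II plus saturating MCL0020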
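System: U2OS-MC4R stable cell line; Technique: Eu-cAMP/anti-cAMP TR-FRET, emission 671 nm; Repeats: single well per compound; Also added: Melanotan II; Dosing: one concentration, 6.5 µM nominal; Schedule: 30-min compound, 1-h challenge, 1-h detection, room temperature.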
TMEM16A inh – TMEM16A chloride channel inhibitors, primary screen, cell-based, HTS. 310,000 compounds, 1.2% hits. HEK293 TMEM16A/YFP iodide influx fluorescence, ionomycin. Anoctamin-1 (Mus musculus), Q8BHY3. normalized B-score (activity score, 25-100; higher = stronger inhibition) at 10 µM;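 active = ratio plate-corrected score three or more library SD toward inhibition, starting fluorescence score within five deviations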;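 also: score derived from kinetic fluorescence span divided by baseline fluorescence per well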
m5-HT2A agonist – mouse Htr2a agonists via beta-arrestin recruitment, primary screen, cell-based, luminescence | 360,000 compounds, 0.66% hits | CHO-K1 mHTR2A beta-arrestin complementation; percent of 30 µM serotonin response | activation, % at 7.6 µM;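 active = activation above a run cutoff, the mean activation of all tested compounds plus 3 SD, cut at about 14% in these data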;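 also: 0% = plate median of compound wells and 100% = 30 µM serotonin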
Target sequence (P35363 whole entry, looked up): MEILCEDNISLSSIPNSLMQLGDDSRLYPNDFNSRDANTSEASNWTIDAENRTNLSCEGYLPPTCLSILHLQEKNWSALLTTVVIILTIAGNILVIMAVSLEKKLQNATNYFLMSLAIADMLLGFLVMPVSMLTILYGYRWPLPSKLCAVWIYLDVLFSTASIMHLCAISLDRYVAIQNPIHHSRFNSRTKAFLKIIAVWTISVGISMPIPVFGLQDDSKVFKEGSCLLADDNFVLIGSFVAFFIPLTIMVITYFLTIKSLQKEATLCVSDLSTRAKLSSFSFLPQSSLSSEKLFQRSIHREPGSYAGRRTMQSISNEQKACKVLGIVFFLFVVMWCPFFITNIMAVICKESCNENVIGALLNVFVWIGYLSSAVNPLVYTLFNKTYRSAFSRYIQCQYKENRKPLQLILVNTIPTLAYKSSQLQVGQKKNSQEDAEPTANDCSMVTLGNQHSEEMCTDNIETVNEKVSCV
MC4R ag barr – MC4R agonists recruiting beta-arrestin, primary screen, cell-based, luminescence, agonist arm of biased-ligand search | Melanocortin receptor 4 (Homo sapiens), P32245 | U2OS MC4R beta-arrestin complementation; percent of melanotan II response, DMSO zero | activation, % at 8.9 µM | 360,000 compounds, 0.98% hits | AID 540308, 2011;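 active = activation above a per-plate cutoff, the mean activation of sample wells on that plate plus 3 SD, cut at about 8% in these data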
MIN6 prolif – inducers of MIN6 beta-cell proliferation, primary screen, ATP luminescence, uHTS. MIN6 cells proliferation, ATPlite luminescence, 48 h; cells starved in 0.2% serum; 100% = growth in 10% serum. proliferation, % at 10 µM. 330,000 compounds, 0.29% hits;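 active = compounds whose signal lies at least 3.5 SD above the mean of all wells on their plate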;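 also: 0% = DMSO-treated cells in low-serum medium and 100% = 10% serum control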
OPRM1 ag – OPRM1 agonists via beta-arrestin recruitment, confirmation, counter-screen for mouse HTR2A agonist project, cell-based, luminescence, single concentration; shares compounds with m5-HT2A agonist; U2OS OPRM1 beta-arrestin PathHunter; DMSO 0%, DAMGO 9.3 µM 100%; activation, % at 9.3 µM; 2,300 compounds, 5.3% hits;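 active = mean activation above the mean of DMSO-only wells plus 3 SD, cut at about 0.5% in these data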
m5-HT2A ag conf – mouse HTR2A agonists, beta-arrestin recruitment, confirmation, cell-based, luminescence, CHO-K1 PathHunter, triplicate; shares compounds with m5-HT2A agonist; DMSO 0%, 30 µM serotonin 100%; activation, % at 7.6 µM; 2,300 compounds, 19% hits; AID 624381, 2012;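 active = mean activation across triplicates above the hit threshold derived in the original primary screen, cut at about 15% in these data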
The depositor's hits bear a star; i = inactive; . = no result given.

SMILES | ANO1 activ | MC4R antag cAMP | TMEM16A inh | m5-HT2A agonist | MC4R ag barr | MIN6 prolif | OPRM1 ag | m5-HT2A ag conf
O=C(CN1C(=O)NC2(CCCC2)C1=O)Nc1cc(S(=O)(=O)N2CCCCC2)ccc1Cl | i | 13 | . | 2 | -2 | -4 | . | .
C[C@H](CO)N1C[C@H](C)[C@@H](CN(C)Cc2cccnc2)OCc2cnnn2CCCC1=O | . | 7 | . | 4 | 1 | . | . | .
O=C(O)C1=CCNCC1 | i | 0 | i | 18* | -1 | 0 | -1 | 2
CCN(C(=O)CSc1ccc2ccccc2c1)C1CCS(=O)(=O)C1 (centres undefined) | i | -2 | i | 16* | -1 | -2 | -1 | 0
CNc1ccc(C(=O)c2ccccc2C(=O)O)cc1[N+](=O)[O-] | i | 2 | i | 19* | -2 | 0 | -1 | -3
COC(=O)[C@@]12C[C@@H](CC(=O)NCC3CCCCC3)C(=O)N(Cc3ccco3)C1=CCC(C)(C)C2 | . | . | . | -1 | . | . | . | .
COc1ccccc1CNC(=O)C1CCC1 | i | 0 | i | 15* | -1 | 0 | -1 | -3
COCOc1ccc(-c2oc3c(C/C=C(\C)CCC=C(C)C)ccc(O)c3c(=O)c2OCOC)c(OCOC)c1 | . | 3 | i | 2 | 0 | -4 | . | .
Cc1cnc(NC(=O)C2(C)CCN2C(=O)C(C)C)s1 (centres undefined) | . | 2 | . | 2 | -1 | . | . | .
Cc1ccc(C)c(C(=O)CCC(=O)NNC(=O)c2cccs2)c1 | i | 9 | . | 2 | -2 | 0 | . | .
COc1cc(OC)cc(C(=O)NCC2CCCN(Cc3cccc(C(C)=O)c3)C2)c1 (centres undefined) | i | 5 | i | -4 | -2 | -2 | . | .
Cc1cccc(CNS(=O)(=O)c2csc(C(N)=O)c2)c1 | i | 4 | i | 3 | -4 | -2 | . | .
COc1ccccc1CC(=O)NNC(=O)c1cccs1 | i | 6 | i | 15* | -2 | -1 | -1 | -1
O=C(COC(=O)c1cccs1)Nc1ccc(F)c(F)c1 | i | 7 | . | 7 | 0 | -1 | . | .
COc1ccc(C)c2sc(N(CCCN(C)C)C(=O)c3ccc4c(c3)OCCO4)nc12 | i | 0 | i | 21* | -1 | -7 | -1 | 5
Cc1nc2c(cc1NC(=O)C(C)(C)C)nc(C)n2Cc1ccccc1 | i | 12 | i | 20* | -1 | 1 | 0 | -4
O=S(=O)(c1ccc(OCC(O)CN2CCCC2)cc1)N1CCOCC1 (centres undefined) | i | 18 | i | -2 | -1 | 2 | . | .
CC(C)CN(Cc1cc(=O)oc2cc(-c3ccccc3)c(O)cc12)CC(C)C | i | 12 | i | 16* | 11* | -6 | 2.3* | 22*
CC1(C)C(=O)Nc2ccccc2N1C(=O)COc1ccccc1C#N | i | -1 | . | 0 | -2 | 1 | . | .

Screening results: PubChem, several laboratories
